# High-throughput results from PubChem BioAssay.
# PABP1 MLLE inh: inhibitors of PABP1 MLLE–PAM2 peptide binding, primary screen, biochemical, fluorescence polarization, FITC-PAM2, GST-MLLE; Polyadenylate-binding protein 1 (Homo sapiens), P11940; inhibition, % at 20 µM; 0.36% of 360,000 active; AID 588489, 2011; in the data active means inhibition above about 35%, passing the limit was not always enough
# IMP-1 inh: IMP-1 metallo-beta-lactamase inhibitors, primary screen, biochemical, epi-absorbance readout, Pseudomonas aeruginosa enzyme; purified IMP-1, nitrocefin hydrolysis, epi-absorbance fluorescence; AID 1556, 2009; inhibition, % at 5.6 µM; 0.45% of 290,000 active; metallo-beta-lactamase IMP-1 (Pseudomonas aeruginosa);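 active means inhibition above the mean plus 3 SD of all compounds in the same screening run, cut at about 4.5% in these data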
#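 Assay system: purified IMP-1; Quantity: IMP-1 0.2 nM before substrate addition; Medium: HEPES buffer pH 7.1 with ZnSO4 and Brij 35; Incubation: 15 min enzyme–compound preincubation, then 25 min nitrocefin reaction, 25 °C; Signal: fluorescence quenching readout, ex 480/em 530 nm; Controls: DMSO with and without IMP-1; Repeats: singlicate testing.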
# PABP polyA inh: PABP poly(A) RNA binding inhibitors, primary screen, biochemical, fluorescence polarization, uHTS | calls only at 35 µM | 1% of 290,000 active;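 further: calls also rest on retests at 20 µM and on dose response follow-up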
# VIM-2 inh: VIM-2 metallo-beta-lactamase inhibitors, primary screen, biochemical, epi-absorbance readout, Pseudomonas aeruginosa enzyme; purified VIM-2, nitrocefin hydrolysis, epi-absorbance fluorescence; inhibition, % at 5.6 µM; 0.89% of 290,000 active; AID 1527, 2009;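 active means inhibition above the mean of all tested compounds plus 3 SD, cutoff set per screening run, cut at about 7.5% in these data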;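 further: red hydrolysis product quenches plate fluorescence so inhibitors raise well fluorescence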
# eIF4H FP inh: human eIF4H binding inhibitors, primary screen, translation initiation inhibitor project, biochemical, uHTS, fluorescence polarization | 0.94% of 290,000 active | inhibition, % at 35 µM | AID 2012, 2009 | Eukaryotic translation initiation factor 4H (Homo sapiens), Q15056 | eIF4H fluorescence polarization binding assay;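 further: calls also rest on retests at 20 µM and on dose response follow-up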
# Hits are given with their value; . = inactive; ? = inconclusive; / = no result given; + = active, no number. This is a sample that favours compounds with a hit; in the whole collection about 2.2% have one here. Unless noted, how the calls were made is not given here.
SMILES,PABP1 MLLE inh,IMP-1 inh,PABP polyA inh,VIM-2 inh,eIF4H FP inh
CCCCn1c(-c2cccnc2)nc2cc3[nH]c(=O)c(C(C)C)nc3cc21,.,.,+,.,.
N#Cc1ccsc1NC(=O)c1cccc(-n2cnnn2)c1,.,.,+,.,.
COc1ccc(-n2c(C)cc(/C=C/c3nc(O)c([N+](=O)[O-])c(=O)[nH]3)c2C)cc1,.,.,.,.,.
COC(=O)CCCC1=CC2=CC(=O)C(C)(OC(=O)c3cccs3)C(=O)C2=CN1CCc1ccccn1 (stereo unspecified),.,/,+,/,.
O=C(Nc1cccc(Cl)c1)C1C2C=CC3(O2)C1C(=O)N(CCCN1CCCCC1)C3C(=O)NC1CCCCC1 (stereo unspecified),.,.,.,.,.
O=C(COC(=O)Cc1cccc(C(F)(F)F)c1)NC1CCS(=O)(=O)C1 (stereo unspecified),.,/,/,/,/
COc1cccc(CC(=O)N2CCN(c3ccccc3[N+](=O)[O-])CC2)c1,.,.,+,.,52
Cc1ccc(N2C(=O)C3C4C=CC(CNC(=S)Nc5cccc(Cl)c5)(O4)C3C2=O)cc1 (stereo unspecified),41,.,.,.,.
COc1ccc(CNC(=O)Cn2ncn3cccc3c2=O)cc1,/,.,.,.,.
COc1ccc(CC(=O)NNC(=O)c2ccc(NC(C)=O)cc2)cc1,.,9.6,.,.,.
O=C(COc1ccc2c3c(c(=O)oc2c1)CCC3)N1CCN(c2ccc(F)cc2)CC1,.,.,.,9.1,.
O=C1c2nc3cc(-c4ccco4)[nH]n3c(=O)c2CN1Cc1ccccc1,.,.,+,.,85
O=C1CNC(=O)/C(=C/c2ccco2)N1,.,.,.,.,106
O=C(O)CN1C(=O)/C(=C\c2ccccc2OCc2ccc(Cl)cc2Cl)SC1=S,.,.,.,.,.
Cc1c(CCC(=O)O)c(=O)oc2cc3occ(-c4ccc(Cl)cc4)c3cc12,.,.,.,.,.
CCN(CC)CCCNc1ncnc2ccccc12,.,.,+,.,.
Cc1onc(C(=O)NN)c1C(=O)Nc1ncc(C(F)(F)F)cc1Cl,.,.,.,.,.
CC(C)=C1C2CCC1C(C(=O)Nc1cc(C)cc(C)c1)C2C(=O)O (stereo unspecified),.,.,.,9.4,.
O=C(NC1CC1)C1CCN(C2CCN(C(=O)Cc3ccc(F)cc3)CC2)CC1,.,.,.,.,.
COc1ccc(/C=C2\SC(=S)N(CCC(=O)NC3C=CS(=O)(=O)C3)C2=O)cc1 (stereo unspecified),.,11.7,.,.,.
CCOc1ccc2c(c1)c1nc3ccccc3nc1n2C,.,.,?,8.4,.
CCCCNC(=O)c1c(O)c2cccc3c2n(c1=O)CCC3,.,.,.,.,.
COCC(C)n1c(SCC(=O)NC(=O)Cc2ccccc2)nc2ccccc2c1=O (stereo unspecified),.,/,/,/,/
CCCc1cc(=O)oc2c(C)c(OCC(=O)N3CCC(C(N)=O)CC3)ccc12,.,.,.,.,.
CN(C)c1cc(C(F)(F)F)nc(-c2ccccn2)n1,.,.,.,.,.
SMILES,PABP1 MLLE inh,IMP-1 inh,PABP polyA inh,VIM-2 inh,eIF4H FP inh
CN(C)c1nc(N2CCN(c3ccc(F)cc3)CC2)c(C#N)c(=O)o1,.,.,.,.,.
C=CCOC(=O)C1=C(C)OC(N)=C(C#N)C1c1ccoc1 (stereo unspecified),.,.,.,.,102
O=C(c1nc2ccccn2c1CNCCCn1ncc2ccccc21)N1CCOCC1,.,.,.,.,.
N#CC1=C(N)N(c2ccccc2)C(=O)C1,.,.,+,.,.
COc1cc(/C=C2\SC(c3ccc(C)cc3)=NC2=O)cc(OC)c1O,.,.,.,.,.
CC(C)(C)N1C(=O)Cc2c1nc(N)c1c(N)nc(N3CCCCC3CO)c(C#N)c21 (stereo unspecified),.,.,?,.,?
C=C(C)C(=O)Nc1cccc(C2=NOC3(C2)C[C@@H](C(N)=O)N(C(=O)CCCCC)C3)c1 (stereo partly specified),/,/,+,/,81
COc1ccc(-n2c3c(c(=O)[nH]c2=O)C(NC(C)=O)(C(F)(F)F)C(=O)N3)cc1 (stereo unspecified),.,.,.,.,.
Cc1cccn2c(=O)c3cc(C#N)c(=NC(=O)c4ccncc4)n(CCCOC(C)C)c3nc12,.,.,+,.,75
